High-throughput results as filed in PubChem.
A selection: hits, their analogues and other compounds. The true share with any hit is near 4%.
CHOP inh – inhibitors of CHOP promoter induction, primary screen, cell-based, unfolded protein response, luciferase reporter. CHO-K1 CHOP-promoter luciferase, tunicamycin-induced, 15-18 h. inhibition, % at 10 µM. actives 3.8% (n = 220,000). AID 2732, 2010;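 active = compounds that reduced the stress-induced luciferase reporter signal by more than about 70% of percent inhibition, limit read from the data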;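 also: 0% = tunicamycin plus vehicle and 100% = wells without tunicamycin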
Hsp70 activator – Hsp70 transcriptional activators, primary screen, cell-based, HeLa, Hsp70 promoter luciferase, luminescence, 10 µM. HeLa Hsp70 promoter luciferase reporter; scaled: vehicle 0, proteasome-inhibitor control 100%. activation, % at 10 µM. actives 0.04% (n = 200,000);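 active = activation above the mean across all tested compounds plus 3 SD, cutoff set per campaign, cut at about 5.5% in these data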;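 also: 100% = MG132 at 30 µM as the positive control and 0% = DMSO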
MDM2 E3 inh – MDM2-luciferase reporter signal enhancers, primary screen, MDM2 E3 ligase inhibitor project, cell-based, luminescence, 1536-well | cell-based MDM2 ubiquitination luciferase reporter, 2 h; 0 = plate control, 100 = twice control, blank-subtracted | signal enhancement, % at 5 µM | E3 ubiquitin-protein ligase Mdm2 (Homo sapiens), Q00987 | actives 0.11% (n = 210,000) | AID 1230, 2008;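 active = signal enhancement of 30% or more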;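 also: luminescence tracks abundance of the self-degrading MDM2-luciferase fusion protein; higher signal means inhibition of MDM2 E3 ligase activity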
Target sequence (Q00987 whole entry, looked up, the tested form may be a part): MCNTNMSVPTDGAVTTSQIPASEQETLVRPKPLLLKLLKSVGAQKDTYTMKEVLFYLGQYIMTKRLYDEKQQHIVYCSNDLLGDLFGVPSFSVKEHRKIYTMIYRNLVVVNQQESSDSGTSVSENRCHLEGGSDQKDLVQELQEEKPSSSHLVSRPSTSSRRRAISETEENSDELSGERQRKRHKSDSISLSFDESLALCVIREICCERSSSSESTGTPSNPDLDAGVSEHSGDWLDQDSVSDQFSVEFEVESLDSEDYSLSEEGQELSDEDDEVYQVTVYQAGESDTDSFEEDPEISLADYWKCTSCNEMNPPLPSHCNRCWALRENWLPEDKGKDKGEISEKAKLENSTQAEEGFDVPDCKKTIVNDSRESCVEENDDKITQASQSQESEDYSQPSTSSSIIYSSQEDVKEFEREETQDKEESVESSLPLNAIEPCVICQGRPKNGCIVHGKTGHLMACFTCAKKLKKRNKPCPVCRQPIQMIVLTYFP
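Material: stable MDM2–luciferase fusion reporter cells / Quantity: 2000 cells/well / Dosing: single 5 µM compound dose, 0.2% final DMSO / Buffer or medium: DMEM / Schedule: 4 h cell settling then 2 h compound exposure, 37 °C / Detection: luminescence with SteadyLite reagent, 15 min at room temperature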
S1P3 antagonist – S1P3 receptor antagonists, primary screen, cell-based. CHO S1P3 NFAT-BLA reporter, FRET fluorescence, antagonist mode. inhibition, % at 4.98 µM. actives 0.27% (n = 170,000);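 active = inhibition above the plate cutoff, the mean inhibition of test wells on that plate plus 3 SD, cut at about 28% in these data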;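 also: cells challenged with S1P at its EC80 of 0.8 µM; blue over green emission ratio from cleaved BLA substrate after 4 h stimulation; 0% = S1P-stimulated wells and 100% = unstimulated DMSO-only wells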
CHOP inh conf – retest of CHOP induction inhibitors, confirmation, cell-based. shares compounds with CHOP inh. CHO-CHOP promoter luciferase reporter, tunicamycin-induced, luminescence. inhibition, % at 10 µM. actives 45% (n = 2,100). AID 504437, 2011;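 active = mean of three repeat readings of reporter signal inhibition above a set limit, cut at about 70% in these data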;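 also: 0% = tunicamycin plus vehicle and 100% = wells lacking tunicamycin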
* hit, by the source's call; . = no result shown.

SMILES	CHOP inh	Hsp70 activator	MDM2 E3 inh	S1P3 antagonist	CHOP inh conf
Cc1oc2ccc(NS(=O)(=O)c3ccc(C(C)(C)C)cc3)cc2c1C(=O)Nc1ccccc1	107.0*	0.0	-22.1	.	45.3
OC(CON=C1c2ccccc2-c2ccccc21)CN1CCNCC1 (configuration not stated)	1.2	-0.1	-0.2	5.1	.
C(=N\NC(=Nc1ccccc1)c1ccccn1)/c1ccccn1	16.5	0.3	-8.6	-3.4	.
Cc1ccc(/C=C(\C#N)C(=O)Nc2ccccn2)o1	1.7	0.2	-12.7	7.2	.
C/C(=N\N=C1\NC(=O)C(CC(=O)Nc2ccc(C)c(Cl)c2)S1)C(C)(C)C (configuration not stated)	106.2*	-0.3	-14.5	-13.5	107.0*
COCCn1c(=NC(=O)/C=C/c2ccccc2)sc2cc(NC(C)=O)ccc21	99.9*	-0.3	-13.7	-2.0	42.7
CCOC(=O)Cc1nnc2c(Nc3ccc(Cl)cc3)nc3nonc3n12	105.2*	0.0	-12.2	-28.5	60.7
CCOC(=O)c1cnc(-n2nc(C)cc2C)nc1NC1CCCCC1	106.4*	0.1	2.4	28.3	116.8*
C/C(=N\NC(=O)c1c[nH]c2ccccc12)c1ccc2c(c1)OCO2	-0.4	0.3	-5.9	-3.6	.
COc1ccccc1CNC(=O)c1cn(C)c2ccc(S(=O)(=O)N3CCCC3)cc2c1=O	106.1*	-0.1	3.1	-11.1	51.5
Fc1ccc(CN(C2=NCCN2)c2c(Cl)cccc2Cl)cc1	2.0	.	.	.	.
CC(C)Cc1cc(C(=O)Nc2cccnc2)no1	42.7	0.3	-32.8	.	.
CCOc1ccccc1N1CCN(S(=O)(=O)c2ccc3c4c(cccc24)C(=O)N3)CC1	98.9*	-0.3	-14.4	3.0	9.1
COc1c(O)ccc(C2NC(=O)NC(C)=C2C(=O)Nc2ccccc2C)c1[N+](=O)[O-] (configuration not stated)	22.3	-0.1	-6.4	-19.3	.
O=C(Nc1ccc2oc(-c3cccnc3)nc2c1)c1cccnc1	6.1	0.3	11.0	17.5	.
Cc1cccc(NC(=O)/C(C#N)=C/c2cn(CC(=O)NCc3ccco3)c3ccccc23)c1C	108.8*	0.1	3.8	3.3	90.5*
CC1CCC(C(C)C)C(OC(=O)Cn2c(-c3ccc(Cl)cc3)[n+](C)c3ccccc32)C1 (configuration not stated)	24.7	.	-24.9	-5.6	.
O=C(CCCOc1ccc(Cl)cc1Cl)N/N=C\C1CCCCC1	104.9*	-0.1	-24.9	.	83.2*
O=c1c2ccccc2sn1-c1ccccc1	108.1*	-0.3	-17.9	.	20.1
Oc1ccc(F)cc1-c1cc(-c2ccc3c(c2)OCCO3)n[nH]1	98.9*	0.3	-25.4	.	4.5
Nc1ncnc(Sc2ncccn2)c1[N+](=O)[O-]	104.5*	0.3	-15.1	6.4	44.8
COC(=O)c1cc(Nc2cc(C)c3c(O)cccc3n2)cc(C(=O)OC)c1	59.9	.	-8.8	-2.4	.
CCC(C)NC(=O)C1CCN(S(=O)(=O)c2cc([N+](=O)[O-])ccc2Cl)CC1 (configuration not stated)	1.9	.	-56.0	4.6	.
C=CCN1C(=O)/C(=C/c2ccc(OC(C)=O)c(OCC)c2[N+](=O)[O-])SC1=S	100.5*	-0.2	-7.3	-3.3	113.9*
O=S(=O)(c1ccccc1)c1nc(-c2ccccc2Cl)oc1NCCN1CCOCC1	10.1	-0.6	-14.8	.	.
SMILES	CHOP inh	Hsp70 activator	MDM2 E3 inh	S1P3 antagonist	CHOP inh conf
CC(C)CC(=O)/C=C/n1c(=S)oc2ccccc21	108.0*	0.6	58.3*	-3.2	42.4
Cc1ccccc1NC(=O)COC(=O)CCSc1ccccc1	3.7	-0.2	-6.9	-1.6	.
CCc1nnc(NC(=O)CSc2nc3c(c(=O)n2C)SC(C)C3)s1 (configuration not stated)	23.0	0.3	-12.5	-15.8	.
Cc1cc(NC(=O)CCS(=O)(=O)c2nc(-c3ccccc3)cc(C(F)(F)F)n2)no1	.	.	17.0	-34.3	-228.8
O=C(O)c1ccc(N=NNc2cccc([N+](=O)[O-])c2)cc1	5.7	-0.1	-20.9	1.9	.
COc1ccc(NS(=O)(=O)c2ccc3oc(SCc4ccc(F)cc4)nc3c2)cc1	96.3*	-0.4	-3.6	1.3	57.8
Nc1c(C(=O)Nc2ccccc2F)sc2nc(-c3cccnc3)ccc12	97.2*	.	2.6	1.6	77.1*
Cc1ccc(NC(=O)CC2SCCNC2=O)cc1[N+](=O)[O-] (configuration not stated)	-2.3	.	-12.8	3.2	.
O=C(Nc1ccc(NC(=O)c2cc([N+](=O)[O-])ccc2N2CCOCC2)cc1)c1cccs1	-10.0	-0.1	-2.2	5.5	.
CCOC(=O)C1=NN(c2ccccc2)C2=NC(C)=C(C(=O)OC)C(c3ccc(C)cc3)N12 (configuration not stated)	18.3	-0.3	1.2	10.4	.
CCCc1ccc(OCc2ccc(C(=O)O)o2)c(OC)c1	3.5	-0.1	-4.6	.	.
Cc1ccccc1OCc1nc(-c2ccc(NC(=O)c3ccco3)cc2)no1	57.1	0.4	-3.4	.	.
CC(C)CC(=O)Nc1ccc2nn(-c3ccccc3)nc2c1	28.2	0.1	1.5	13.2	.
CCOC(=O)/C(=C\c1ccc(Cl)cc1)c1nc2sc(C)c(C)c2c(=O)[nH]1	107.4*	0.0	-3.1	4.2	-45.0
Cn1c(=O)[nH]c(=O)c2[nH]c(N(Cc3ccccc3)Cc3ccccc3)nc21	110.8*	-0.1	-5.3	12.2	113.9*
Cc1cc(C)cc(NC(=O)C(Sc2ncnc3ccccc23)c2ccccc2)c1 (configuration not stated)	23.2	-0.3	2.9	-0.2	.
O=C(Cn1ncc2c(=O)oc3ccccc3c21)NC1CC1	17.3	-0.2	-9.6	6.5	.
CC1=CC(C)[C@H](/C=N/n2c(=O)[nH]c3c([nH]c4ccc(Br)cc43)c2=O)C(C)C1 (some centres not stated)	-7.9	0.2	3.7	2.3	.
COc1ccc(NC(=S)N2CCNC(=O)C2CC(=O)Nc2ccc(C)cc2)cc1 (configuration not stated)	-6.0	-0.3	-12.2	2.4	.
COc1ccc2c(-c3cc4ccc(OCc5ccc(F)cc5)cc4oc3=O)cc(=O)oc2c1	103.4*	-0.4	-12.7	10.2	50.6
Cc1cc(C)c(NC(=O)COC(=O)Cc2ccsc2)c(C)c1	18.8	-0.3	-11.3	-21.8	.
CCc1ccc(OCC(=O)NNC(=O)CSc2ncnc3sc(C)c(C)c23)cc1	100.9*	-0.3	-14.1	.	12.9
COc1c(C(=O)Nc2ccc3[nH]c(=O)[nH]c3c2)cc2ccccc2c1Br	99.5*	-0.1	-13.0	8.0	-15.2
Cc1ccc2c(C)nc(Nc3nc(CSc4nc5ccccc5[nH]4)cc(=O)[nH]3)nc2c1	104.4*	-0.2	-7.2	.	105.7*
